Laboratory results as given in ChEMBL document CHEMBL3580604, “Flavonoids from Matteuccia struthiopteris and Their Anti-influenza Virus (H1N1) Activity” (J Nat Prod, 2015).
Calls of active or inactive are those of the source. No cut-off for these calls is given here.

What was measured:
[1] = target: Neuraminidase (Influenza A virus) (UniProt B4URF0); experiment: Inhibition of Influenza A virus A/PR/8/34 (H1N1) neuraminidase activity measured in infected MDCK cells using MUNANA as substrate assessed as fluorescence intensity after 48 hrs; assay type: cell-based; conditions: Influenza A virus (A/Puerto Rico/8/1934(H1N1))
In short: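 MDCK cells (2 × 10^4/well) infected with A/PR/8/34 at MOI 0.01, with samples (0.7–166 μM, DMEM with 1% DMSO) added at the same time. After 1 h at 37 °C the cells were washed and fresh sample-containing DMEM added for 48 h. Supernatant NA activity was read with MUNANA for 45 min at 37 °C (ex 355/em 485 nm). Triplicate runs; EC50 by linear extrapolation; ribavirin 0.8–200 μM control.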

MDCK = experiment: Cytotoxicity against MDCK cells assessed as cell viability after 72 hrs by MTT assay; assay type: cell-based, Canis lupus familiaris; conditions: dog
[2] = Selectivity index, ratio of cytotoxicity for MDCK cells to EC50 for Influenza A virus A/PR/8/34 (H1N1) neuraminidase activity; assay type: toxicity, cell-based; conditions: dog, read-out: Selectivity Index
In short: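 SI calculated as CC50/EC50, with CC50 from the 72 h MDCK AlamarBlue assay and EC50 from the MUNANA neuraminidase assay on supernatants of PR8-infected MDCK cells at 48 h.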

Chain of Neuraminidase (Influenza A virus) (B4URF0 as listed by the source): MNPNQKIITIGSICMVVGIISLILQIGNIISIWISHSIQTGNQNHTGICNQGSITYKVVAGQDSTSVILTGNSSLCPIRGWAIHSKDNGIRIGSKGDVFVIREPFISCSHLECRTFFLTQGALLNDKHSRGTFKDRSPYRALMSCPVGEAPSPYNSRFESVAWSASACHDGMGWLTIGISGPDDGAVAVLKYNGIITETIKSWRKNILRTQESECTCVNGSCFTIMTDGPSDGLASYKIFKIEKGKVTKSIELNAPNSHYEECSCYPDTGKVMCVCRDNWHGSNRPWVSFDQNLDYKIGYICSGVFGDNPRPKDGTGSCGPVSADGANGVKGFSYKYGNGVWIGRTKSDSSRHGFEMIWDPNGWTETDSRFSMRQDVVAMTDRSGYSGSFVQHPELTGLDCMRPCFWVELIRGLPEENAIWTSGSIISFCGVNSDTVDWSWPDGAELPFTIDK

| Compound | inhibition [1] | Activity (MDCK) | selectivity ratio [2] |
| --- | --- | --- | --- |
| CC(=O)O[C@@H]1[C@@H](O)[C@@H](O[C@@H]2O[C@H](CO)[C@@H](O)[C@@H](O)[C@H]2O)[C@H](Oc2c(-c3ccc(O)cc3)oc3cc(O[C@@H]4O[C@@H](C)[C@H](O)[C@@H](O)[C@H]4O)cc(O)c3c2=O)O[C@H]1C | inactive | Non-toxic | – |
| COC(=O)C(C)OC(O[C@H]1[C@H](Oc2c(-c3ccc(O)cc3)oc3cc(O[C@@H]4O[C@@H](C)[C@H](O)[C@@H](O)[C@H]4O)cc(O)c3c2=O)O[C@@H](C)[C@H](O)[C@H]1O)C(O)C(=O)OC (stereo partly drawn) | inactive | Non-toxic | – |
| CC(=O)O[C@@H]1[C@@H](O)[C@@H](O[C@@H]2O[C@H](CO)[C@@H](O)[C@H](O)[C@H]2O)[C@H](Oc2c(-c3ccc(O)cc3)oc3cc(O[C@@H]4O[C@@H](C)[C@H](O)[C@@H](O)[C@H]4O)cc(O)c3c2=O)O[C@H]1C | inactive | Non-toxic | – |
| O=c1c(O[C@@H]2O[C@H](CO)[C@@H](O)[C@H](O)[C@H]2O)c(-c2ccc(O)cc2)oc2cc(O)cc(O)c12 [ASTRAGALIN] | – | Non-toxic | 12.4 |
| COC(=O)C1(O)CC(C)OC1O[C@H]1[C@H](Oc2c(-c3ccc(O)cc3)oc3cc(O[C@@H]4O[C@@H](C)[C@H](O)[C@@H](O)[C@H]4O)cc(O)c3c2=O)O[C@@H](C)[C@H](O)[C@H]1O (stereo partly drawn) | inactive | Non-toxic | – |
| C[C@@H]1O[C@@H](Oc2cc(O)c3c(=O)c(O[C@@H]4O[C@@H](C)[C@H](O)[C@@H](O)[C@H]4O[C@@H]4O[C@@H](C)[C@H](O)[C@@H](O)[C@H]4O)c(-c4ccc(O)cc4)oc3c2)[C@H](O)[C@H](O)[C@H]1O | inactive | Non-toxic | – |
| COc1c(O)cc([C@@H]2CC(=O)c3c(O)c(C)c(O[C@@H]4O[C@H](CO)[C@@H](O)[C@H](O)[C@H]4O)c(C)c3O2)cc1O | – | Non-toxic | 34.4 |
| COc1c(O)cc(C2CC(=O)c3c(O)c(C)c(O)c(C)c3O2)cc1O (stereo not drawn) | – | Non-toxic | 3.1 |
| C[C@@H]1O[C@@H](Oc2cc(O)c3c(=O)c(O[C@@H]4O[C@@H](C)[C@H](O)[C@@H](O)[C@H]4O[C@@H]4O[C@H](CO)[C@@H](O)[C@@H](O)[C@H]4O)c(-c4ccc(O)cc4)oc3c2)[C@H](O)[C@H](O)[C@H]1O | inactive | Non-toxic | – |
